Experimental data: publication PMC7612593 (Nature, 2022)

Legend:
α4β3δ GABAAR [1] = target: α4β3δ GABAAR (Homo sapiens, UniProt O14764+P28472+P48169); assay: whole-cell patch clamp electrophysiology on the α4β3δ cell line; type: cell-based; settings: for receptors gated, % of total receptors gated by 10 mM GABA + 30 μM Etomidate: 10 mM each ligand, 2 s first pulse of two-pulse protocol, mean ± SD; for Hill coefficient: Hill plot of normalized peak amplitude against agonist concentration
α4β3 GABAAR = α4β3 GABAAR (Homo sapiens, UniProt P28472+P48169); assay: whole-cell patch clamp electrophysiology on α4β3 cells; type: cell-based; settings: for enhancement of GABA current by histamine: 300 μM histamine with 100 nM GABA
Summary of the method: (§1)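 Cells on coverslips were induced with tetracycline (2 μg/ml, 28–32 h); β3δ cells were the β3 line transiently transfected with δ. Whole-cell clamp at –50 mV, 20–22 °C, pH 7.4 bath, KCl/Mg-ATP pipette. […] One-way ANOVA.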

β3δ GABAAR = target: T1, β3δ GABAAR (Homo sapiens, UniProt O14764+P28472); assay: whole-cell patch clamp electrophysiology on β3δ cells; type: cell-based; settings: for enhancement of GABA current by histamine: 300 μM histamine with 100 nM GABA
T1 sequence (P28472 26-473): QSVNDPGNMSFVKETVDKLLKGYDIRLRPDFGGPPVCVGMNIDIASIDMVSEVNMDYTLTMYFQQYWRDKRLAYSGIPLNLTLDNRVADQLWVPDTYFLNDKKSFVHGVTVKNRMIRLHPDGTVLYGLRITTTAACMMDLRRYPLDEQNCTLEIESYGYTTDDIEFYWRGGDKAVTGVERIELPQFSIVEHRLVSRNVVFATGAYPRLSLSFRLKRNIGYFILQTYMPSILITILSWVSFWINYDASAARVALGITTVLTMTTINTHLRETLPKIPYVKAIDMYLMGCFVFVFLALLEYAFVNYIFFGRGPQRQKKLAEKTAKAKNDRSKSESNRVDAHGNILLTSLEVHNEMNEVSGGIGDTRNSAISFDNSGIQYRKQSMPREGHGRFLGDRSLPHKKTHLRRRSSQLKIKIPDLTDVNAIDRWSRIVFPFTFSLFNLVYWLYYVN
T1 sequence (O14764 17-452 limits assumed): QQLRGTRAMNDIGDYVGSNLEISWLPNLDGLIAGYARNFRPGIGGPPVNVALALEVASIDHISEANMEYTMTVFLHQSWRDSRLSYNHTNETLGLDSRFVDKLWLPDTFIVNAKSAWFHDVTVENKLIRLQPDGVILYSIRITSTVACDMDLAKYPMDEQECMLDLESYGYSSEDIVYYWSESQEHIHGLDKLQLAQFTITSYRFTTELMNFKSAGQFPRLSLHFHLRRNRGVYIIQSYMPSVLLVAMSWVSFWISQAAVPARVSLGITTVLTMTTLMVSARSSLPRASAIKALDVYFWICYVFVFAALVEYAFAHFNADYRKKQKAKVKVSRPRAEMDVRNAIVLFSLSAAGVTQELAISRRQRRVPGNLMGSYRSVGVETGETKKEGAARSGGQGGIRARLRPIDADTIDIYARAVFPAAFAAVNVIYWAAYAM
Summary of the method: as §1

β3 GABAAR = target: T2, β3 GABAAR (Homo sapiens, UniProt P28472); assay: whole-cell patch clamp electrophysiology on β3 cells; type: cell-based; settings: for enhancement of GABA current by histamine: 300 μM histamine with 100 nM GABA
T2 sequence (P28472 26-473): T1 sequence (P28472 26-473)
Summary of the method: as §1

α1β3γ2 GABAAR = α1β3γ2 GABAAR (Homo sapiens, UniProt P14867+P18507+P28472); assay: radioligand assay, competition with pre-bound [3H]Ro15-4513, α1β3γ2 cell line; type: binding; settings: membranes from α1β3γ2 cell line
α4β3γ2 GABAAR = α4β3γ2 GABAAR (Homo sapiens, UniProt P18507+P28472+P48169); assay: radioligand assay, competition with pre-bound [3H]Ro15-4513, α4β3γ2 cell pool; type: binding; settings: membranes from α4β3γ2 cell pool
α4β3δ GABAAR [2] = settings: cited from earlier work

Compound: NCCCC(=O)O [GABA, γ-aminobutyric acid]
- activation of currents by GABA (α4β3δ GABAAR [1]; 100 nM GABA): robustly activates currents
- receptors gated, % of total receptors gated by 10 mM GABA + 30 μM Etomidate (α4β3δ GABAAR [1]): 15.0 ± 6.0%
- time for deactivating current to reach 50% of its original value (α4β3δ GABAAR [1]; 200 ms pulse of 10 μM GABA in the absence of histamine): 2.7 ± 0.7 s
- Hill coefficient (α4β3δ GABAAR [1]): 0.9
- activation of currents by GABA (α4β3 GABAAR; 100 nM GABA): barely
- gating by GABA (β3δ GABAAR; 200 μM GABA, 8 s pulse): not gated
- gating by GABA (β3 GABAAR; 200 μM GABA, 8 s pulse): not gated

Compound: CCOC(=O)c1ncn2c1CN(C)C(=O)c1cc(N=[N+]=[N-])ccc1-2 [Ro15-4513]
- effect on GABA currents (α4β3δ GABAAR [1]; whole-cell electrophysiology recordings, α4β3δ cell line): little effect
- binding of Ro15-4513 (α1β3γ2 GABAAR): binds
- binding of Ro15-4513 (α4β3γ2 GABAAR): binds

Compound: Oc1noc2c1CCNC2 [THIP, 4,5,6,7-tetrahydroisoxazolo[5,4-c]pyridin-3-ol]
- potency and efficacy at α4β3δ relative to other receptors subtypes (α4β3δ GABAAR [2]): higher potency and supramaximal efficacy

Compound: NCCc1c[nH]cn1 [histamine]
- fast and slow time constants of deactivation (α4β3δ GABAAR [1]; 10 μM GABA pulse in the presence of 100 μM histamine, P = 0.03): decreased significantly
- fraction of receptors with slow deactivation (α4β3δ GABAAR [1]; 10 μM GABA pulse in the presence of 100 μM histamine, P = 0.04): increased
- enhancement of GABA current by histamine (α4β3δ GABAAR [1]; 300 μM histamine with 100 nM GABA): robustly enhances
- receptors gated, % of total receptors gated by 10 mM GABA + 30 μM Etomidate (α4β3δ GABAAR [1]): 50.2 ± 11.0%
- time for deactivating current to reach 50% of its original value (α4β3δ GABAAR [1]; 200 ms pulse of 10 μM GABA in the presence of 100 μM histamine): 1.0 ± 0.4 s
- decrease in peak current amplitude of the deactivating currents (α4β3δ GABAAR [1]; 200 ms pulse of 10 μM GABA, pre-application of 100 μM histamine, n = 4 cells): 74.5 ± 11.9%
- Hill coefficient (α4β3δ GABAAR [1]): 1.1
- deactivation of currents following a brief pulse of 10 μM GABA (α4β3δ GABAAR [1]; continuous presence of 100 μM histamine): accelerated
- efficacy of histamine relative to GABA (α4β3δ GABAAR [1]; whole-cell currents): 3 fold
- enhancement of GABA current by histamine (α4β3 GABAAR): Only modest responses
- enhancement of GABA current by histamine (α4β3 GABAAR; listed as Histamine): only modestly
- enhancement of GABA current by histamine (β3δ GABAAR): Only modest responses
- enhancement of GABA current by histamine (β3δ GABAAR; listed as Histamine): only modestly
- enhancement of GABA current by histamine (β3 GABAAR): Only modest responses
- enhancement of GABA current by histamine (β3 GABAAR; listed as Histamine): only modestly
